Measurements: the EternaBench riboswitch data

Tested on: MS2 coat protein
Experiment: apparent Kd, MS2 coat protein; higher = weaker binding; RNA-MaP array; FMN 200 µM where present
How it was run: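 Green signal was scaled to red-channel RNA signal and control-cluster median Fmax, and the apparent Kd was taken as the median of filtered per-cluster binding-curve fits. The binding series used SNAP-549-labelled MS2 coat protein from 0.7 or 1.5 nM, doubling to 3 µM, on designs transcribed by stalled E. coli RNA polymerase on Illumina sequencing-chip clusters. Each series ran without and then with constant ligand in 100 mM Tris-HCl pH 7.5, 80 mM KCl, 4 mM MgCl2, BSA, DTT, yeast tRNA and Tween-20.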

[1] = designed as: OFF switch for flavin mononucleotide, no ligand
[2] = ligand present: flavin mononucleotide, designed as: OFF switch for flavin mononucleotide
[3] = designed as: ON switch for flavin mononucleotide, no ligand
[4] = ligand present: flavin mononucleotide, designed as: ON switch for flavin mononucleotide

## GGGCUCGGAGGAUAUACAAUUCUGGGCUGAAAGGCUCGGGUACAUGAGGAUCACCCAUGUAGAAGGUCGGGUCU
[1]
  apparent Kd: 15.9 nM
[2]
  apparent Kd: 15.9 nM

## GGGCUGUCAGGAUAUCGCGCGCGCGCGGAAAUGUGUGUGUGUGAGAAGGGACAUGAGGAUCACCCAUGUGGCCC
[1]
  apparent Kd: 35.6 nM
[2]
  apparent Kd: 36.8 nM

## GGGUAAUAUCGAGGAUAUGUCUAGACACAUGAGGAUCACCCAUGUAUGUGUAUAGAAGGCGAUAUUAACAGCAUGUUACAUCCC
[3]
  apparent Kd: 48.1 nM
[4]
  apparent Kd: 20.8 nM

## GGGUACAUCCGAGGAUAUCAUGUAAAUACAUGAGGAUCACCCAUGUCGAUGGAGACAUCGGAGAUUGAGAAGGCCGAUGUACCG
[3]
  apparent Kd: 344 nM
[4]
  apparent Kd: 22.9 nM

## GGGUACAUCGGAGGAUAUCAUGUAAAGACAUGAGGAUCACCCAUGUCGAUGGAGACAUCGGAGAUUGAGAAGGCCGAUGUACCG
[3]
  apparent Kd: 26.4 nM
[4]
  apparent Kd: 6.19 nM

## GGGUACAUCGGAGGAUAUCAUGUAAAUACAUGAGGAUCACCCAUGUCGAUAGAGACAUCGGAGAUUGAGAAGGCCGAUGUACCG
[3]
  apparent Kd: 41.7 nM
[4]
  apparent Kd: 300 nM

## GGGUACAUCGGAGGAUAUCAUGUAAAUACAUGAGGAUCACCCAUGUCGAUGGAGACAUCAGAGAUUGAGAAGGCCGAUGUACCG
[3]
  apparent Kd: 14.9 nM
[4]
  apparent Kd: 6.15 nM

## GGGUACAUCGGAGGAUAUCAUGUAAAUACAUGAGGAUCACCCAUGUCGAUGGAGACAUCGGAGAUUGAGAAGGCCGAUGUACCA
[3]
  apparent Kd: 154 nM
[4]
  apparent Kd: 10.1 nM

## GGGUACAUCGGAGGAUAUCAUGUAAAUACAUGAGGAUCACCCAUGUCGAUGGAGACAUCGGAGAUUGAGAAGGCCGAUGUCCCG
[3]
  apparent Kd: 194 nM
[4]
  apparent Kd: 7.99 nM

## GGGUACAUCGGAGGAUAUCAUGUAAAUACAUGAGGAUCACCCAUGUCGAUGGAGACAUCGGAUAUUGAGAAGGCCGAUGUACCG
[3]
  apparent Kd: 18.7 nM
[4]
  apparent Kd: 5.46 nM

## GGGUACAUCGGAGGAUAUCAUGUAAAUACAUGAGGAUCACCCAUGUCGAUGGAGACAUCGGCGAUUGAGAAGGCCGAUGUACCG
[3]
  apparent Kd: 752 nM
[4]
  apparent Kd: 17.6 nM

## GGGUACAUCGGAGGAUAUCAUGUAAAUACAUGAGGAUCACCCAUGUCGAUGGAGCCAUCGGAGAUUGAGAAGGCCGAUGUACCG
[3]
  apparent Kd: 14.3 nM
[4]
  apparent Kd: 5.63 nM

## GGGUACAUCGGAGGAUAUCAUGUCAAUACAUGAGGAUCACCCAUGUCGAUGGAGACAUCGGAGAUUGAGAAGGCCGAUGUACCG
[3]
  apparent Kd: 66.5 nM
[4]
  apparent Kd: 6.99 nM

## GGGUACAUCGGAGGAUAUCAUGUGAAUACAUGAGGAUCACCCAUGUCGAUGGAGACAUCGGAGAUUGAGAAGGCCGAUGUACCG
[3]
  apparent Kd: 446 nM
[4]
  apparent Kd: 15.1 nM

## GGGUACAUGGGAGGAUAUCCUCAAGAGACAUGAGGAUCACCCAUGUAUUAUAUGCCUCAUGGCAUGGAGAAGGCCCAUGUACCG
[3]
  apparent Kd: 188 nM
[4]
  apparent Kd: 160 nM

## GGGUACAUGGGAGGAUAUGGGAAGAUACAUGAGGAUCACCCAUGUUUAAGAAUGCCGAGAGGCAACUAGAAGGCCCAUGUACCG
[3]
  apparent Kd: 1040 nM
[4]
  apparent Kd: 49 nM

## GGGUACAUGGGAGGAUAUGGGACAUGAGGAUCACCCAUGUGAAAAUUAAAUAUGCCGAGAGGCAACUAGAAGGCCCAUGUACCG
[3]
  apparent Kd: 31.1 nM
[4]
  apparent Kd: 15.3 nM

## GGGUACGCAGGAUAUACAUGAAAAAAAAAAAAAAAAAAAAAACAUGAGGAUCACCCAUGUAGAAGGGCGUAUCC
[1]
  apparent Kd: 232 nM
[2]
  apparent Kd: 571 nM

## GGGUAGAUCGGAGGAUAUCAUGUAAAUACAUGAGGAUCACCCAUGUCGAUGGAGACAUCGGAGAUUGAGAAGGCCGAUGUACCG
[3]
  apparent Kd: 166 nM
[4]
  apparent Kd: 8.4 nM

## GGGUAUAUUACAUGAGGAUCACCCAUGUCAGAAAGGGUAAUCAGAAGGUACUAUUAGAGAAAGAGUAAGGAUAUGAUUAUACCC
[3]
  apparent Kd: 176 nM
[4]
  apparent Kd: 22.8 nM

## GGGUCAAUCUUUAGGUGGCGAGACUAGGAUAUGAGUGGUCCCACAUGAGGAUCACCCAUGUGUACUUAGAAGGAGUAGCGCCGU
[3]
  apparent Kd: 160 nM
[4]
  apparent Kd: 184 nM

## GGGUGACAUGAGGAUCACCCAUGUCAGGAUAUGCGCGCGCGCGCGAAAGUGUGUGUGUGUAGAAGGGACUGCCC
[1]
  apparent Kd: 49.6 nM
[2]
  apparent Kd: 81.2 nM

## GGUAAGAUGCAGAAGGUGUUAGCUAGAGCUACGACAUGAGGAUCACCCAUGUACUAGAAACAGUACAAGGAUAUGCAUCUUACA
[3]
  apparent Kd: 17.1 nM
[4]
  apparent Kd: 6.12 nM

## GGUACACAUGAGGAUCACCCAUGUCAGGAUAUCUGGAUACUCUUUAUUUUAGAUAUCCAGAGAAGGGACGUGCC
[1]
  apparent Kd: 30.8 nM
[2]
  apparent Kd: 40.9 nM

## GGUACCAUCGCAGGAUAUGCUUUCCUUUGGGAAGCAGAAGGGUGUAACAUGAGGAUCACCCAUGUGGUGCCAGGGCGUGAGCCU
[3]
  apparent Kd: 862 nM
[4]
  apparent Kd: 48.7 nM

## GGUACUCAAAGAGUACCAAUACGAACAUGAGGAUCACCCAUGUAGGAUAUGAAAACGCCGGAGUAGCAGAAGGACAUGUGCCUA
[1]
  apparent Kd: 11.4 nM
[2]
  apparent Kd: 11.1 nM

## GGUACUCAAAGAGUACCAAUACGAACAUGAGGAUCACCCAUGUAGGAUAUGCUACUCAAAGAGUAGCAGAAGGACAUGUGAAAU
[1]
  apparent Kd: 71.5 nM
[2]
  apparent Kd: 380 nM

## GGUACUCAAAGAGUACCAAUACGAACAUGAGGAUCACCCAUGUAGGAUAUGCUACUCAAAGAGUAGCAGAAGGACAUGUGCCUU
[1]
  apparent Kd: 31.4 nM
[2]
  apparent Kd: 252 nM

## GGUACUCAAAGAGUACUUGGUCGAACAUGAGGAUCACCCAUGUAGGAUAUGCUAAGCAAGAAGUAGCAGAAGGACAUGUGCAGC
[1]
  apparent Kd: 14.8 nM
[2]
  apparent Kd: 56.5 nM

## GGUAUGGACAGAGGAUAUACCGAUAGGAGAUACUAUCGACUAUUCCUCACAUGAGGAUCACCCAUGUAGAAGGCUGUCCAUACG
[1]
  apparent Kd: 17 nM
[2]
  apparent Kd: 65.5 nM

## GGUCGUCACAUUAACAUGAGGAUCACCCAUGUCAAAAGACAUGAGGAUAUGCAUAAUAAUAUAAAGCAGAAGGCAUGGACGACC
[3]
  apparent Kd: 240 nM
[4]
  apparent Kd: 14.4 nM

## GGUCUAGGCGAAGGAUAUCCGUCGCGAGAUACUGGAGAAGGUCGCCUUGAUACAUGAGGAUCACCCAUGUGGCGGGUGAACCAA
[1]
  apparent Kd: 98.5 nM
[2]
  apparent Kd: 19.3 nM

## GGUCUGAUAUGAGGAUAUGCUCAGGAAUACUGAGCAGAAGGCAUGUGAAAACAUGAGGAUCACCCAUGUAUGAUCUACAGACCA
[3]
  apparent Kd: 47 nM
[4]
  apparent Kd: 21.8 nM

## GGUCUGAUAUGAGGAUAUGCUCAGGAAUACUGAGCAGAAGGCAUGUGAAAACAUGAGGAUCACCCAUGUGAUCAAUACAGACCA
[3]
  apparent Kd: 147 nM
[4]
  apparent Kd: 23.7 nM

## GGUGACCUUGUAAGGAUAUCGAAUUUAGAUGAGCACGAGAAGGUACAUGAGGAUCACCCAUGUCUGCGGUAACU
[1]
  apparent Kd: 50.8 nM
[2]
  apparent Kd: 102 nM

## GGUGAGCAAGGAUAUACAUGAGGAUCACCCAUGUGAGAUGCGCAGGGCCCGAUGAUAGGUAGAAGGUGCGUCAC
[1]
  apparent Kd: 34.5 nM
[2]
  apparent Kd: 72.8 nM

## GGUGCACGCACAGGAUAUCCGGCGGAGCUCGUCGGAGAAGGGUGACAUGAGGAUCACCCAUGUACGUGCAACCCAGUUUGAGAG
[3]
  apparent Kd: 45.2 nM
[4]
  apparent Kd: 30.7 nM

## GGUGCCAUGUAGAAGGCAGAUCUGAUUCAGAUCUGAGGAUAUACAUGAGGAUCACCCAUGUAAAGCCACCGCACGAGAGUGCAA
[1]
  apparent Kd: 70.2 nM
[2]
  apparent Kd: 190 nM

## GGUGCGUAUGUGAGGAUAUGCUGGUCCUUGGAUCCGCAGAAGGCACAUGAGGAUCACCCAUGUGGUGUCGUACC
[1]
  apparent Kd: 299 nM
[2]
  apparent Kd: 27.6 nM

## GGUGCGUUUGUGAGGAUAUGCUGGUCCUUGGUUCCGCAGAAGGCACAUGAGGAUCACCCAUGUGGUGUCGUACC
[1]
  apparent Kd: 195 nM
[2]
  apparent Kd: 373 nM

## GGUGGACAUGAGGAUCACCCAUGUGAGGAUAUCGGCCGGCUAGUGGUGGCUGGCUUCUCGAGAAGGCGCAUAGU
[1]
  apparent Kd: 61.8 nM
[2]
  apparent Kd: 99.7 nM

## GGUGGACAUGAGGAUCACCCAUGUGAGGAUAUCGGCUGGCUAGCGGCGGAUGGCUUCUCGAGAAGGCGCAUAGU
[1]
  apparent Kd: 80.2 nM
[2]
  apparent Kd: 67.5 nM

## GGUGGCGUGAUAACGCUAGCUAUAACAUGAGGAUCACCCAUGUAGGAUAUCCCGCCGUGAGGGCGGGAGAAGGACAACCGAUGG
[1]
  apparent Kd: 28.5 nM
[2]
  apparent Kd: 30.8 nM

## GGUUAUAUAACAUGAGGAUCACCCAUGUGAGUGGUCCGAAUAUAGGAUAUCCACACGAGAAGUGUGGAGAAGGAUAAUUUAUUA
[1]
  apparent Kd: 40.7 nM
[2]
  apparent Kd: 206 nM

## GGUUGGCGAGGAUAUACAUGAGGAUCACCCAUGUGAGAGAAAAAAGUGAGGAAGAAAAGUAGAAGGCGCUGACG
[1]
  apparent Kd: 28.1 nM
[2]
  apparent Kd: 123 nM

## GGUUGGCGAGGAUAUACAUGAGGAUCACCCAUGUGGUCCUGCGGUGGUAUCGCCCUUUGUAGAAGGCGCGGGUC
[1]
  apparent Kd: 112 nM
[2]
  apparent Kd: 117 nM

## GGUUGGCGAGGAUAUACAUGAGGAUCACCCAUGUGGUCCUGUGAAAAAAAAAACCUUUGUAGAAGGCGCGGGUC
[1]
  apparent Kd: 292 nM
[2]
  apparent Kd: 281 nM

## GGUUGUCAUAGUCAUCCUUUCCGUACAUGAGGAUCACCCAUGUAGGAUAUGCUACUCACAGAGUAGCAGAAGGGCGUGUGUCUU
[1]
  apparent Kd: 19 nM
[2]
  apparent Kd: 19.6 nM

## GGUUGUCAUAGUCAUCCUUUCCGUACAUGAGGAUCACCCAUGUAGGAUAUGCUACUCACAGUGUGGCAGAAGGGCGUGUGUCUU
[2]
  apparent Kd: 19.4 nM

## GGUUUGGGAGGAUAUGGUUUUAAUAACAUGAGGAUCACCCAUGUAAAUAGAUCUUCGAGGCCAGAAGGCUCGGGCC
[1]
  apparent Kd: 63.8 nM
[2]
  apparent Kd: 120 nM

## GGUUUUUCUGAGGAUAUUGCAUCACCCGAUUUAUAAGAAGGCAGAACAUGAGGAUCACCCAUGUGGGUUUCUAG
[1]
  apparent Kd: 19.4 nM
[2]
  apparent Kd: 24.8 nM

## GUAAAGUGAGGAUAUGGUAAUUUAAUUAUUAAUUAAUUAAUCCAGAAGGCACAUGAGGAUCACCCAUGUAAAUG
[1]
  apparent Kd: 31.9 nM
[2]
  apparent Kd: 63 nM

## GUAAAUCAUGUAGGAUAUGCAUGGCGAAGCUACGCAGAAGGACAUGAGGAUCACCCAUGUCUCUCCGUCUGCAUACAGACGGAG
[1]
  apparent Kd: 26.9 nM
[2]
  apparent Kd: 230 nM

## GUAAAUCAUGUAGGAUAUGCAUGGCGAAGCUACGCAGAAGGACAUGAGGAUCACCCAUGUCUGUCCGUCUGCGAACAGACGGAC
[1]
  apparent Kd: 23.4 nM
[2]
  apparent Kd: 174 nM

## GUAAAUCAUGUAGGAUAUGCAUGGCGAAGCUACGCAGAAGGACAUGAGGAUCACCCAUGUUAUAGCUACCCAGUUCGGUGGCAA
[1]
  apparent Kd: 102 nM
[2]
  apparent Kd: 220 nM
